Arbovirus inh: blocks arbovirus infection; arbovirus infection cell-based antiviral screen; inhibition, % at 10 µM; actives 0.37% (n = 200,000); in the data active means inhibition above about 30%
G6PDH CS: inhibits Leuconostoc G6PDH, flagging false hits in G6PDH-based assays; Purified L. mesenteroides G6PDH, diaphorase/resazurin coupled fluorescence, 45 min; inhibition, % at 5 µM; actives 0.12% (n = 200,000); in the data active means inhibition above about 50%
Diaph inh CS: diaphorase inhibition or chemical oxidation counter-screen; diaphorase resazurin-to-resorufin fluorescence, NADH, 16 min; bacterial (C. kluyveri) enzyme, not human; actives 0.69% (n = 190,000); inhibition, % at 20 µM;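 active means primary screen inhibition at 20 µM above a set limit, cut at about 50% in these data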;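 further: plate controls were DMSO with full reaction for no effect and wells lacking NADH for full effect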
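Assay system: diaphorase enzyme from Clostridium kluyveri; Input: enzyme working solution with 0.14 U/mL diaphorase; Timing: 16 min at room temperature; Technique: resorufin fluorescence, excitation 544 nm, emission 590 nm; Benchmarks: positive control minus NADH, DMSO neutral control.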
Diaphorase act: diaphorase activation or chemical reduction counter-screen; Diaphorase/resazurin coupled assay, resorufin fluorescence, 16 min; hits give high values; 1 = vehicle wells, 0 = NADH-free wells; activation factor at 20 µM; actives 0.005% (n = 190,000); AID 1229;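 active means diaphorase activity raised at least twofold by the compound at 20 µM; inactive means activation factor below 2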
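Material: Purified diaphorase enzyme from Clostridium kluyveri | Buffer or medium: 50 mM HEPES pH 7.4 with 4.542 mM MgCl2, 0.005% Tween 20 | Times: 16 min enzyme reaction, ambient temperature | Signal: Red resorufin fluorescence at 544/590 nm excitation/emission | Measure: Increased resorufin signal from activators or reducing compounds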
HKDC1 inh: HKDC1 (human) hexokinase inhibition | Q2TB90 | recombinant HKDC1, G6PDH/diaphorase resazurin coupled fluorescence | inhibition, % at 20 µM | actives 0.16% (n = 340,000) | AID 493160;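 active means inhibition above about 35% when tested at 20 µM, limit read from the data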;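 further: plate controls were DMSO wells with enzyme for no effect and DMSO wells lacking enzyme for full effect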
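test system = in-house recombinant HK5 (HKDC1) enzyme | amount = HKDC1 at 5 µg/mL | control set = DMSO-enzyme wells negative, buffer-substituted wells positive | compound = one dose of 20 µM, 1% DMSO | schedule = reaction time 90 min, room temperature, protected from light | technique = resorufin fluorescence at 613 nm | reagent = glucose with 1 mM ATP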
HKDC1 act conf2: confirmation of human HKDC1 activators; shares compounds with HKDC1 inh; recombinant HKDC1, G6PDH/diaphorase resazurin fluorescence; hits give low values; inhibition, % at 20 µM; actives 14% (n = 740); AID 504708;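 active means inhibition at or below a set negative limit, negative inhibition meaning the enzyme was activated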
The depositor's hits bear a star; . = no result given. Compounds with a hit are over-represented: about 0.74% of the library has one in this group of screens.

SMILES | Arbovirus inh | G6PDH CS | Diaph inh CS | Diaphorase act | HKDC1 inh | HKDC1 act conf2
Cc1ccc(-n2c3nc(=O)[nH]c(=O)c-3cc3cc([N+](=O)[O-])ccc32)cc1 | 9 | -4 | 74* | 0.3 | 49* | 56
O=C(C1=C(c2ccccc2)C(=O)c2ccccc2C1=O)c1ccccc1 | -32 | 58* | 40 | 0.6 | 58* | 52
CC(C)c1ccc(CCNC(=O)CCNS(=O)(=O)c2ccc(Br)cc2)cc1 | . | . | . | . | 2 | .
Cc1ccc(NC(=O)CN2C(=O)S/C(=C\c3ccc(-c4cccc(C(=O)O)c4C)o3)C2=O)cc1C | -9 | 2 | 110* | -0.1 | 33 | -26
Cc1cc2cc(CCNC(=O)c3ccc(S(=O)(=O)N4CCCC4)cc3)c(=O)[nH]c2cc1C | . | . | . | . | 41* | 53
Cc1nccn1CC(=O)c1ccc(O)c(O)c1 | . | . | . | . | 1 | .
COc1cccc(C2CC(=O)N3CN(c4ccccc4F)CSC3=C2C#N)c1 (stereo not drawn) | 3 | 13 | 41 | 0.6 | 7 | .
CCCN(CCC)C(=S)NC(=O)c1ccc(-c2ccccc2)cc1 | -19 | 17 | 14 | 0.9 | -48 | -26
C/C(=N\NC(=O)c1ccc(CN2CCc3ccccc3C2)cc1)c1ccccc1O | -23 | 9 | 16 | 0.8 | -20 | .
CCOC(=O)C1=C(COC(=O)c2cc(OC)c(OC)c(OC)c2)NC(=O)NC1C (stereo not drawn) | . | . | . | . | 4 | .
CCn1c2ccccc2c2nnc(SCc3ccc(C(=O)OC)o3)nc21 | 2 | 5 | 37 | 0.6 | 29 | 21
Cc1cc(=O)n2nc(N3CCCC(C(=O)NC4CCCCC4C)C3)sc2n1 (stereo not drawn) | . | . | . | . | -1 | .
O=S(=O)(c1ccc2ccccc2c1)N1CCOCC1 | . | . | . | . | -1 | .
Cc1ccc(-c2cc3c(nn2)-c2ccccc2C3=O)cc1 | -13 | . | . | . | -6 | .
c1ccc(CSc2nc3ncncc3[nH]2)cc1 | . | . | . | . | -9 | .
Cc1ccc(S(=O)(=O)NCC(=O)OCC(=O)N2C(C)CCCC2C)cc1 (stereo not drawn) | . | . | . | . | -5 | .
NCCc1ccc(O)c(O)c1 | -8 | 47 | 54* | 0.5 | -9 | .
CN(C)S(=O)(=O)c1cccc(N=C2SCCN2Cc2ccccc2)c1 | . | . | . | . | -5 | .
Cc1nn(CCC(=O)NNC(=S)Nc2ccc(F)cc2)c(C)c1Br | -9 | 2 | 13 | 0.9 | -6 | .
Cc1c(C)n(CCC#N)c2ccc(Cl)cc12 | -4 | 10 | 17 | 0.8 | -3 | .
Cc1onc(-c2ccccc2)c1C(=O)NC(=S)NNC(=O)c1ccncc1 | -30 | 0 | 16 | 0.8 | 7 | .
O=C(C1CC1)N1CCN(c2ccc([N+](=O)[O-])cc2-n2cccc2)CC1 | . | . | . | . | 4 | .
CC(=O)Oc1cccc2c1C(=O)C1CC=CC(OC(C)=O)C1C2=O (stereo not drawn) | . | . | . | . | -45 | -66*
COc1ccc(C2=CC3=C(Br)C(=O)C(C)(OC(=O)C4CCCC4)C(=O)C3=CO2)cc1 (stereo not drawn) | . | . | . | . | 53* | -18
CCc1ccc(S(=O)(=O)NCCc2cn3ccccc3n2)s1 | 0 | -3 | 7 | 0.9 | 39* | 8
SMILES | Arbovirus inh | G6PDH CS | Diaph inh CS | Diaphorase act | HKDC1 inh | HKDC1 act conf2
CCN(CC(=O)Nc1c(F)cccc1F)C(=O)/C=C/c1ccc2ccccc2n1 | . | . | . | . | 33 | 13
COc1cc(-c2ccc(Nc3ccccc3C(=O)O)c(OC)c2)ccc1Nc1ccccc1C(=O)O | . | . | . | . | 42* | -6
COCCCN1C(=O)c2ccc(C(=O)OCC(=O)NCCc3ccccc3)cc2C1=O | 7 | 7 | 2 | 1 | -7 | .
CN(C)c1nc(C(=O)NN)nc(N(C)C)n1 | 0 | -1 | 11 | 0.9 | -7 | .
Cc1cc(NC(=S)NC(=O)c2ccccc2)ccc1-c1cc2ccccc2oc1=O | -13 | -2 | 15 | 0.8 | -47 | -14
O=C(Nc1ccccc1)Nc1ccc(Cl)nc1Cl | . | . | . | . | 6 | .
CC1(C(=O)O)CCC(C(=O)NNC(=O)c2ccccc2Cl)C1(C)C (stereo not drawn) | . | . | . | . | 3 | .
FC(F)(F)c1ccccc1NC(=S)NN=C1CCCCCC1 | -20 | 5 | 16 | 0.8 | -38 | -30

Screening results: PubChem, several laboratories
